# Assay results published in ChEMBL document CHEMBL5724801, “EUbOPEN Chemogenomics Library - Multiplex” (2024).
# Values joined by “and” are separate entries in the source; they are usually repeats but may differ in a detail not shown here. Equal entries are not always repeated.
# Test system: HEK-293T
# Assay: Multiplex assay against HEK293T
# Format: toxicity, cell-based
# Details: human
# In short: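 Live cells were stained at seeding with Hoechst33342, BioTracker Green Microtubule Cytoskeleton Dye, MitoTracker Red and Annexin V Alexa Fluor 680, then imaged on a CQ1 microscope at 37°C and 5% CO2 after compound addition. CellPathfinder machine-learning gating split cells into Hoechst high-intensity objects or normal cells. Normal cells were split into healthy, pyknosed or fragmented nuclei, and pyknosed cells into mitotic or apoptotic. Tubulin, mitochondrial-mass and membrane-permeability phenotypes are per cents of healthy-nucleus cells.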
# [1] = 12 h, 1 µM, compound concentration 1 uM
# [2] = 12 h, 10 µM, compound concentration 10 uM
# [3] = 24 h, 1 µM, compound concentration 1 uM
# [4] = 24 h, 10 µM, compound concentration 10 uM
# [5] = 48 h, 1 µM, compound concentration 1 uM
# [6] = 48 h, 10 µM, compound concentration 10 uM
structure (smiles),measurement,setting,value
c1cc(OCCCN2CCCCC2)ccc1CN1CCCCC1 [JNJ-5207852],Population Apoptotic (%),[1],36% and 47%
same,Population Fragmented Nuclei (%),[1],6% and 10%
same,Population Healthy Nuclei (%),[1],84% and 75%
same,Population Hoechst High Intensity Objects (%),[1],5%
same,Population Membrane Permeable-Phenotype (%),[1],0%
same,Population Mitochondria Different-Phenotype (%),[1],36% and 53%
same,Population Mitotic Cells (%),[1],63% and 52%
same,Population Normal (%),[1],94%
same,Population Pyknosed Nuclei (%),[1],8% and 13%
same,Population Tubulin-Different-Phenotype (%),[1],21% and 17%
same,Total Cell Count,[1],577 and 310
same,Population Apoptotic (%),[2],40% and 66%
same,Population Fragmented Nuclei (%),[2],7%
same,Population Healthy Nuclei (%),[2],75% and 67%
same,Population Hoechst High Intensity Objects (%),[2],7% and 11%
same,Population Membrane Permeable-Phenotype (%),[2],0% and 1%
same,Population Mitochondria Different-Phenotype (%),[2],63% and 69%
same,Population Mitotic Cells (%),[2],59% and 33%
same,Population Normal (%),[2],92% and 88%
same,Population Pyknosed Nuclei (%),[2],17% and 24%
same,Population Tubulin-Different-Phenotype (%),[2],52% and 41%
same,Total Cell Count,[2],328 and 259
same,Population Apoptotic (%),[3],25% and 41%
same,Population Fragmented Nuclei (%),[3],6% and 11%
same,Population Healthy Nuclei (%),[3],82% and 79%
same,Population Hoechst High Intensity Objects (%),[3],5% and 3%
same,Population Membrane Permeable-Phenotype (%),[3],1% and 0%
same,Population Mitochondria Different-Phenotype (%),[3],20% and 30%
same,Population Mitotic Cells (%),[3],74% and 58%
same,Population Normal (%),[3],94% and 96%
same,Population Pyknosed Nuclei (%),[3],11% and 9%
same,Population Tubulin-Different-Phenotype (%),[3],15% and 12%
same,Total Cell Count,[3],710 and 447
same,Population Apoptotic (%),[4],47% and 65%
same,Population Fragmented Nuclei (%),[4],9% and 8%
same,Population Healthy Nuclei (%),[4],77% and 79%
same,Population Hoechst High Intensity Objects (%),[4],6% and 5%
same,Population Membrane Permeable-Phenotype (%),[4],1% and 2%
same,Population Mitochondria Different-Phenotype (%),[4],47% and 50%
same,Population Mitotic Cells (%),[4],52% and 34%
same,Population Normal (%),[4],93% and 94%
same,Population Pyknosed Nuclei (%),[4],13% and 11%
same,Population Tubulin-Different-Phenotype (%),[4],44% and 35%
same,Total Cell Count,[4],414 and 322
same,Population Apoptotic (%),[5],17% and 23%
same,Population Fragmented Nuclei (%),[5],14% and 11%
same,Population Healthy Nuclei (%),[5],80% and 83%
same,Population Hoechst High Intensity Objects (%),[5],2% and 1%
same,Population Membrane Permeable-Phenotype (%),[5],1%
same,Population Mitochondria Different-Phenotype (%),[5],12% and 17%
same,Population Mitotic Cells (%),[5],82% and 76%
same,Population Normal (%),[5],97% and 98%
same,Population Pyknosed Nuclei (%),[5],5% and 4%
same,Population Tubulin-Different-Phenotype (%),[5],11% and 9%
same,Total Cell Count,[5],1128 and 746
same,Population Apoptotic (%),[6],34% and 52%
same,Population Fragmented Nuclei (%),[6],13%
same,Population Healthy Nuclei (%),[6],77% and 75%
same,Population Hoechst High Intensity Objects (%),[6],8% and 9%
same,Population Membrane Permeable-Phenotype (%),[6],1%
same,Population Mitochondria Different-Phenotype (%),[6],29% and 38%
same,Population Mitotic Cells (%),[6],65% and 47%
same,Population Normal (%),[6],91% and 90%
same,Population Pyknosed Nuclei (%),[6],8% and 10%
same,Population Tubulin-Different-Phenotype (%),[6],28% and 30%
same,Total Cell Count,[6],619 and 424
Cc1nn(C)c2nc(NNC(=O)Nc3cc(Cl)nc(Cl)c3)cc(C(C)C)c12,Population Apoptotic (%),[1],27% and 40%
same,Population Fragmented Nuclei (%),[1],5%
same,Population Healthy Nuclei (%),[1],77% and 81%
same,Population Hoechst High Intensity Objects (%),[1],5% and 2%
same,Population Membrane Permeable-Phenotype (%),[1],0%
same,Population Mitochondria Different-Phenotype (%),[1],37% and 59%
same,Population Mitotic Cells (%),[1],72% and 60%
same,Population Normal (%),[1],94% and 97%
same,Population Pyknosed Nuclei (%),[1],16% and 13%
same,Population Tubulin-Different-Phenotype (%),[1],26% and 25%
same,Total Cell Count,[1],467 and 383
same,Population Apoptotic (%),[2],55% and 46%
same,Population Fragmented Nuclei (%),[2],5% and 4%
same,Population Healthy Nuclei (%),[2],61% and 74%
same,Population Hoechst High Intensity Objects (%),[2],12% and 3%
same,Population Membrane Permeable-Phenotype (%),[2],1%
same,Population Mitochondria Different-Phenotype (%),[2],79% and 84%
same,Population Mitotic Cells (%),[2],44% and 53%
same,Population Normal (%),[2],88% and 96%
same,Population Pyknosed Nuclei (%),[2],32% and 21%
same,Population Tubulin-Different-Phenotype (%),[2],80% and 75%
same,Total Cell Count,[2],300 and 396
same,Population Apoptotic (%),[3],31%
same,Population Fragmented Nuclei (%),[3],9% and 6%
same,Population Healthy Nuclei (%),[3],78% and 82%
same,Population Hoechst High Intensity Objects (%),[3],3% and 1%
same,Population Membrane Permeable-Phenotype (%),[3],0%
same,Population Mitochondria Different-Phenotype (%),[3],27% and 37%
same,Population Mitotic Cells (%),[3],68%
same,Population Normal (%),[3],96% and 98%
same,Population Pyknosed Nuclei (%),[3],11%
same,Population Tubulin-Different-Phenotype (%),[3],20% and 19%
same,Total Cell Count,[3],608 and 512
same,Population Apoptotic (%),[4],59% and 55%
same,Population Fragmented Nuclei (%),[4],10% and 5%
same,Population Healthy Nuclei (%),[4],66% and 78%
same,Population Hoechst High Intensity Objects (%),[4],5%
same,Population Membrane Permeable-Phenotype (%),[4],0%
same,Population Mitochondria Different-Phenotype (%),[4],78% and 80%
same,Population Mitotic Cells (%),[4],40% and 44%
same,Population Normal (%),[4],94% and 95%
same,Population Pyknosed Nuclei (%),[4],22% and 16%
same,Population Tubulin-Different-Phenotype (%),[4],74% and 69%
same,Total Cell Count,[4],321 and 440
same,Population Apoptotic (%),[5],27% and 18%
same,Population Fragmented Nuclei (%),[5],12% and 13%
same,Population Healthy Nuclei (%),[5],78% and 81%
same,Population Hoechst High Intensity Objects (%),[5],3% and 2%
same,Population Membrane Permeable-Phenotype (%),[5],1%
same,Population Mitochondria Different-Phenotype (%),[5],17% and 25%
same,Population Mitotic Cells (%),[5],72% and 81%
same,Population Normal (%),[5],96% and 97%
same,Population Pyknosed Nuclei (%),[5],9% and 5%
same,Population Tubulin-Different-Phenotype (%),[5],16% and 19%
same,Total Cell Count,[5],912 and 748
same,Population Apoptotic (%),[6],62% and 45%
same,Population Fragmented Nuclei (%),[6],9%
same,Population Healthy Nuclei (%),[6],72% and 79%
same,Population Hoechst High Intensity Objects (%),[6],3% and 4%
same,Population Membrane Permeable-Phenotype (%),[6],0%
same,Population Mitochondria Different-Phenotype (%),[6],82% and 71%
same,Population Mitotic Cells (%),[6],37% and 55%
same,Population Normal (%),[6],96% and 95%
same,Population Pyknosed Nuclei (%),[6],18% and 10%
same,Population Tubulin-Different-Phenotype (%),[6],78% and 63%
same,Total Cell Count,[6],387 and 593
